Source: article PMC3319382 (Bioorganic & medicinal chemistry, 2011)
“Also recorded” adds a separate entry of the source. Each block holds one molecule with its values, some of them ahead of it.

Columns and labels:
yeast Rce1p [1] = biological target: T1, yeast Rce1p (Saccharomyces cerevisiae, UniProt Q03530); details: ref [12], [13]; cited from earlier work
T1 sequence (Q03530 1-315): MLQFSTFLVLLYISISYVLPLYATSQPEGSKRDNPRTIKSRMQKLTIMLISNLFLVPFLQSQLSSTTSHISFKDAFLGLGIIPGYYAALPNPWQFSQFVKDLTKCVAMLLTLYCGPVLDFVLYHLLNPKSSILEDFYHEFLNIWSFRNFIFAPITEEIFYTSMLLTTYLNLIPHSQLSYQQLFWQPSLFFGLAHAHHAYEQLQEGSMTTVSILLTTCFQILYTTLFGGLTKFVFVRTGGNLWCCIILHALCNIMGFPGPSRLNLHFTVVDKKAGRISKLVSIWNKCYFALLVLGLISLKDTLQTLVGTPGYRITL

yeast Rce1p [2] = biological target: T1, yeast Rce1p; experiment: fluorescence-based CAAX proteolysis kinetic assay; type: biochemical
Outline: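 Enzyme source was carbonate-washed membranes from S. cerevisiae overexpressing yeast Rce1p as sole CAAX protease, diluted in 100 mM Hepes pH 7.5, 5 mM MgCl2 and preincubated 10 min at 30 °C. The final mix held 0.25 mg/mL membrane protein and a 10-point substrate series (0–45 or 0–50 μM) in triplicate wells. Read at 340/420 nm every 30–60 s for 1 h at 30 °C. Product was quantified against trypsin-cleaved standard curves.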

[3] = biological target: Ras Converting Enzyme 1 (Rce1p), HA-epitope tagged, yeast (S. cerevisiae) (UniProt Q03530); experiment: cross-linking

Molecule: c1cnc2c(c1)ccc1cccnc12 [1,10-phenanthroline]
inhibition of yeast Rce1p (yeast Rce1p [1]): inhibited

Molecule: [Zn] [zinc]
inhibition of yeast Rce1p (yeast Rce1p [1]): inhibited

h (Hill coefficient) (yeast Rce1p [2]; Rce1p-enriched membranes 0.25 mg/mL, pH 7.5, 30 °C, Hill Equation fit, n=5): 1.8
Vmax/KM (yeast Rce1p [2]; Rce1p-enriched membranes 0.25 mg/mL, pH 7.5, 30 °C, n=5): 8.9×10^−5 L/min/mg protein
efficiency (Vmax/KM) of Rce1p processing, fold lower than 2 (yeast Rce1p [2]; compared with 2): 10 -fold
maximal processing rate (Vmax), fold less than 2 (yeast Rce1p [2]; compared with 2): approximately 7 -fold
maximal processing rate (Vmax), fold greater than 4 (yeast Rce1p [2]; compared with 4): 9 -fold
Rce1p substrate (yeast Rce1p [2]; fluorescence-based kinetic evaluation): could serve as a substrate for Rce1p
binding affinity, fold less than that of 4 (yeast Rce1p [2]; from KM, compared with 4): 4 -fold
Molecule: Abz-KSKTKC(C10BP)K(Dnp)IM [Peptide 6]
efficiency (Vmax/KM) of Rce1p processing compared with 4 (yeast Rce1p [2]; compared with 4): approximately double that of 4; also recorded: increased approximately two-fold

percent labeling of Rce1p by 14 (15 μM) left with 50 μM 2 [3]: 84%
percent labeling of Rce1p by 14 (15 μM) left with 100 μM 2 [3]: 7%
Molecule: Peptide 2, Abz-KSKTKC(farnesyl)K(Dnp)IM, internally quenched fluorogenic farnesylated substrate based on the K-Ras4b C-terminal sequence

fold labeling efficiency against probe 8 (fold less than 8) [3]: 4
Molecule: Peptide 9, Biotin-K(Dde)KSKTKC(C10BP)K(Dnp)IM
